Source: ChEMBL document CHEMBL4725483, “Simultaneous Inhibition of SIRT2 Deacetylase and Defatty-Acylase Activities via a PROTAC Strategy” (ACS Med Chem Lett, 2020)
Active and inactive are the calls of the source. The rule behind the calls is not given here.

Columns and labels:
[1] = biological target: T1, Protein cereblon/NAD-dependent protein deacetylase sirtuin-2 (Homo sapiens) (UniProt Q8IXJ6+Q96SW2); assay: Protac activity at CRBN/SIRT2 in human BT549 cells assessed as SIRT2 degradation at 5 to 10 uM after 48 hrs by immunoblot analysis; assay type: cell-based; conditions: BT-549, dose microM 5-10, time 48.0 hrs
How it was run: (§1)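 Cells exposed to compound at the indicated concentrations for 48 h. SIRT1, SIRT2 and SIRT3 levels were read by immunoblot.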

[2] = biological target: T1, Protein cereblon/NAD-dependent protein deacetylase sirtuin-2 (Homo sapiens); assay: Protac activity at CRBN/SIRT2 in human HEK293T cells stably expressing flag-tagged K-Ras4a assessed as inhibition of SIRT2 defatty-acylation at 1 uM incubated for 42 hrs followed by Alkyne-14 addition and measured after 6 hrs by immunoprecipitation based assay; assay type: cell-based; conditions: HEK-293T
How it was run: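 HEK 293T cells stably expressing Flag-K-Ras4a-G12V were treated with 1 μM compound for 42 h, then labelled with 50 μM Alk-14 for 6 h more. Flag-K-Ras4a was immunoprecipitated and a fluorescent dye attached by click chemistry. NH2OH was applied to strip cysteine fatty acylation, and lysine fatty acylation was measured by in-gel fluorescence and quantified relative to DMSO.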

[3] = biological target: T1, Protein cereblon/NAD-dependent protein deacetylase sirtuin-2 (Homo sapiens); assay: Protac activity at CRBN/SIRT2 in human MCF7 cells assessed as SIRT2 degradation at 5 to 10 uM after 48 hrs by immunoblot analysis; assay type: cell-based; conditions: dose microM 5-10, time 48.0 hrs; how it was run: as §1
[4] = biological target: T2, NAD-dependent protein deacetylase sirtuin-2 (Homo sapiens, UniProt Q8IXJ6); assay: Inhibition of human SIRT2 deacetylation activity using H3K9Ac as substrate in presence of NAD+ by HPLC analysis
T2 sequence (Q8IXJ6 whole entry): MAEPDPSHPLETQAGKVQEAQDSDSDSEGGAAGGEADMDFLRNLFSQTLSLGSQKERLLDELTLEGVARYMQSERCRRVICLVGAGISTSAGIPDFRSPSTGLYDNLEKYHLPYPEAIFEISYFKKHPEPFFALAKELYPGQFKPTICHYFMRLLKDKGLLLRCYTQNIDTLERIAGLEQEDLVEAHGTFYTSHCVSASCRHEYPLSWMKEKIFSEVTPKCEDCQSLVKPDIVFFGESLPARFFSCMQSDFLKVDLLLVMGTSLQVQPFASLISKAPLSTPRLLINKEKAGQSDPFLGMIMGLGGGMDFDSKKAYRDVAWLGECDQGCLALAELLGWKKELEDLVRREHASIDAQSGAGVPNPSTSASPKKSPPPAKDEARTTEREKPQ

[5] = biological target: Protein cereblon/NAD-dependent protein deacetylase sirtuin-1 (Homo sapiens) (UniProt Q96EB6+Q96SW2); assay: Protac activity at CRBN/SIRT1 in human HEK293T cells stably expressing flag-tagged K-Ras4a-G12V assessed as inhibition of SIRT2 defatty-acylation at 1 uM incubated for 48 hrs by immunoblot analysis; assay type: cell-based; conditions: HEK-293T
How it was run: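 HEK 293T cells stably overexpressing Flag-tagged K-Ras4a-G12V (confirmed by pan-Ras blot) were exposed to 1 μM compound for 48 h. SIRT1, SIRT2 and SIRT3 levels were then read by immunoblot.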

[6] = biological target: T1, Protein cereblon/NAD-dependent protein deacetylase sirtuin-2 (Homo sapiens); assay: Protac activity at CRBN/SIRT2 in human MDA-MB-231 cells assessed as SIRT2 degradation after 48 hrs by immunoblot analysis; assay type: cell-based
How it was run: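 In MDA-MB-231 and MDA-MB-468 cells, SIRT2 was assessed by immunoblot after compound treatment.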

[7] = biological target: T2, NAD-dependent protein deacetylase sirtuin-2; assay: Inhibition of human SIRT2 deacetylation activity using H3K9Ac as substrate preincubated for 15 mins in presence of NAD+ by HPLC analysis
How it was run: (§2)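 In vitro sirtuin reaction mixture with compound at a range of concentrations. Compound was preincubated with NAD+ and the enzyme before the substrate peptide was added. IC50 taken from the concentration series.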

[8] = biological target: T3, NAD-dependent protein deacetylase sirtuin-3, mitochondrial (Homo sapiens, UniProt Q9NTG7); assay: Inhibition of human SIRT3 deacetylation activity using H3K9Ac as substrate preincubated for 15 mins in presence of NAD+ followed by substrate addition by HPLC analysis; how it was run: as §2
T3 sequence (Q9NTG7 whole entry): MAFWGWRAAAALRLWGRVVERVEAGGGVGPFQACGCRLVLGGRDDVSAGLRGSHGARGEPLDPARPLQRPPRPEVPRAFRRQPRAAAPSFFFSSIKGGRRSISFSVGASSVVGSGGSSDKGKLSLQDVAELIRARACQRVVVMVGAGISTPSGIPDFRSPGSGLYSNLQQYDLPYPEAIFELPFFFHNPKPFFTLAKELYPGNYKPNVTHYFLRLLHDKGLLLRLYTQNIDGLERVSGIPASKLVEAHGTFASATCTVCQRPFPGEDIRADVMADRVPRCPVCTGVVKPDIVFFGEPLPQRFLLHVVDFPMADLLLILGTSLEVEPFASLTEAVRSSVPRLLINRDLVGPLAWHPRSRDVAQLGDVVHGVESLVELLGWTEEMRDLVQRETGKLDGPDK

Homo sapiens = species on record: Homo sapiens; assay: Selectivity ratio of IC50 for inhibition of human SIRT1 deacetylation activity to IC50 for inhibition of human SIRT2 deacetylation activity
How it was run: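 Ratio of SIRT1 deacetylase IC50 to SIRT2 deacetylase IC50, both measured with compound, NAD+ and enzyme preincubated before peptide substrate addition.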

[9] = biological target: NAD-dependent protein deacylase sirtuin-5, mitochondrial (Homo sapiens, UniProt Q9NXA8); assay: Inhibition of human SIRT5 deacetylation activity using H3K9Ac as substrate preincubated for 15 mins in presence of NAD+ followed by substrate addition by HPLC analysis; how it was run: as §2
[10] = biological target: T4, Protein cereblon/NAD-dependent protein deacetylase sirtuin-3, mitochondrial (Homo sapiens) (UniProt Q9NTG7+Q96SW2); assay: Protac activity at CRBN/SIRT3 in human HEK293T cells assessed as abundance ratio at 5 uM incubated for 16 hrs by TMT global proteomics assay relative to DMSO; assay type: cell-based; conditions: HEK-293T
How it was run: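 HEK 293T cells given 5 μM compound for 16 h. Global proteomics used Tandem Mass Tag labelling, and each sirtuin's abundance is given as a ratio of treated to DMSO-treated cells.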

[11] = biological target: T1, Protein cereblon/NAD-dependent protein deacetylase sirtuin-2 (Homo sapiens); assay: Protac activity at CRBN/SIRT2 in human MCF7 cells assessed as SIRT2 degradation at 0.5 uM after 48 hrs by immunoblot analysis; assay type: cell-based
How it was run: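 MCF7 cells given a range of concentrations below and above 5 μM (0.5 to 50 μM) for 48 h; SIRT2 measured by immunoblot against vehicle-treated cells.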

[12] = biological target: T1, Protein cereblon/NAD-dependent protein deacetylase sirtuin-2 (Homo sapiens); assay: Protac activity at CRBN/SIRT2 in human HEK293T cells assessed as abundance ratio at 5 uM incubated for 16 hrs by TMT global proteomics assay relative to DMSO; assay type: cell-based; conditions: HEK-293T
How it was run: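 HEK 293T cells were treated for 16 h. Global proteome was quantified by Tandem Mass Tag labelling. The abundance ratio of each sirtuin was taken against DMSO-treated cells.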

[13] = biological target: T4, Protein cereblon/NAD-dependent protein deacetylase sirtuin-3, mitochondrial (Homo sapiens); assay: Protac activity at CRBN/SIRT3 in human MCF7 cells assessed as SIRT3 degradation at 5 to 10 uM after 48 hrs by immunoblot analysis; assay type: cell-based; conditions: dose microM 5-10, time 48.0 hrs
How it was run: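 MCF7 or BT-549 cells exposed to inhibitor at the indicated concentrations for 48 h; SIRT1, SIRT2 and SIRT3 levels read by immunoblot.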

[14] = biological target: NAD-dependent protein deacylase sirtuin-6 (Homo sapiens, UniProt Q8N6T7); assay: Inhibition of human SIRT6 deacetylation activity using H3K9Ac as substrate preincubated for 15 mins in presence of NAD+ followed by substrate addition by HPLC analysis; how it was run: as §2
Sequence of NAD-dependent protein deacylase sirtuin-6 (Q8N6T7 whole entry): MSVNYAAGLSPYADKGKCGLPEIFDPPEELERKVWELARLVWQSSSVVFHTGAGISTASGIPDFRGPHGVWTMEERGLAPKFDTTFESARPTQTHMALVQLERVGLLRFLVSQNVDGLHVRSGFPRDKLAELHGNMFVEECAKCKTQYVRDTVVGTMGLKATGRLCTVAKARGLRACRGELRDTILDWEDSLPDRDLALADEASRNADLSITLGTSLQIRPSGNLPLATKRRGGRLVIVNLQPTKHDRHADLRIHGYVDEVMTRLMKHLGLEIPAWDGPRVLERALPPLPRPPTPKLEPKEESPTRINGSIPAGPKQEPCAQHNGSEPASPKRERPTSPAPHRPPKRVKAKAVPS

T1 sequence (Q96SW2 whole entry, looked up, one chain of several): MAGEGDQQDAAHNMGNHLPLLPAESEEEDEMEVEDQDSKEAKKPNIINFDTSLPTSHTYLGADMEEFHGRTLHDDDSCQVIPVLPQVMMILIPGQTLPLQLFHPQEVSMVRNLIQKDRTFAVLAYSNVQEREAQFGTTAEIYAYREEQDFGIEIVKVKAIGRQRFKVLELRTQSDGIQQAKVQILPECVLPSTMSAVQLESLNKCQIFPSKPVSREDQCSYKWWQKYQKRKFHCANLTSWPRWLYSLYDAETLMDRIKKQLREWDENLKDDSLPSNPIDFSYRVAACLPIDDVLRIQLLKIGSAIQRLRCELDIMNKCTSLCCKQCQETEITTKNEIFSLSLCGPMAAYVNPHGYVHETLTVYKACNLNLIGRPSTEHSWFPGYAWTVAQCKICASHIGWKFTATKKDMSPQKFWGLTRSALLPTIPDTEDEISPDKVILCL
T4 sequence (Q96SW2 whole entry, looked up, one chain of several): as above
Sequence of Protein cereblon/NAD-dependent protein deacetylase sirtuin-1 (Homo sapiens) (Q96EB6 whole entry, looked up): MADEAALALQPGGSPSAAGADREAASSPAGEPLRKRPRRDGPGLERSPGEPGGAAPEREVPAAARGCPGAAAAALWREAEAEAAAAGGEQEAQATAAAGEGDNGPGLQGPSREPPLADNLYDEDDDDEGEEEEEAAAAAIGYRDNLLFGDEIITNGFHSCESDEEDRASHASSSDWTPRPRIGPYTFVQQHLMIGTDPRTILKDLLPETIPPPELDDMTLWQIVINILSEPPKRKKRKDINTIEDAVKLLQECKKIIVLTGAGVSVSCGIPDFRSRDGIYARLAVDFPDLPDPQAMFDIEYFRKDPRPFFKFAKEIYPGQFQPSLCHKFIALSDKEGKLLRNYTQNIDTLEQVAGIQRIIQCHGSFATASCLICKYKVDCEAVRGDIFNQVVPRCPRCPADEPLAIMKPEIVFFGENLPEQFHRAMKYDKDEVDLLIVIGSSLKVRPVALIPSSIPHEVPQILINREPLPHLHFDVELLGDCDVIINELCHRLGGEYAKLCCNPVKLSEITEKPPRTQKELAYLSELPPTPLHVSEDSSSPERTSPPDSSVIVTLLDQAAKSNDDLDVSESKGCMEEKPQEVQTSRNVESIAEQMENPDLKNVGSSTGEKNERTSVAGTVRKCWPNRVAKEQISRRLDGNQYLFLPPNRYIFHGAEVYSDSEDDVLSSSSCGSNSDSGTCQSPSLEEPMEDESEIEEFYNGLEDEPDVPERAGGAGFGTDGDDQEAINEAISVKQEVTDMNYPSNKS
Sequence of Protein cereblon/NAD-dependent protein deacetylase sirtuin-1 (Homo sapiens) (Q96SW2 whole entry, looked up): as the sequence (Q96SW2 whole entry, looked up, one chain of several) above
Sequence of NAD-dependent protein deacylase sirtuin-5, mitochondrial (Q9NXA8 whole entry): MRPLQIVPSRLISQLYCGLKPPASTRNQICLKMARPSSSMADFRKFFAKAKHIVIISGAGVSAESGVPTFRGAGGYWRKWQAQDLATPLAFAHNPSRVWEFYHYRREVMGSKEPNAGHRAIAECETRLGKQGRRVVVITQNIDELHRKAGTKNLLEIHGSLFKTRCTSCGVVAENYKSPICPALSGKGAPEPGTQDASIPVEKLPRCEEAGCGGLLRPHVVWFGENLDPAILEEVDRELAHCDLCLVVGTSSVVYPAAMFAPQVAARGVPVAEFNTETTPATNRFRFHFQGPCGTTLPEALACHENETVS

In the case of `CCCCCCCCCCCCCC(=S)NCCCC[C@H](NC(=O)CCOCCOCCOCCOCCNc1cccc2c1C(=O)N(C1CCC(=O)NC1=O)C2=O)C(=O)Nc1ccccc1` (stereo not given in full), the Activity [1] is reported as “Active”, the Activity [2] is reported as “Active” and the Activity [3] is reported as “Active”. For the same compound, the IC50 [4] was 93 nM, the Activity [5] was “inactive” and the Activity [6] was “Active”. The IC50 [7] was 78 nM, the IC50 [8] was > 83000 nM and the Ratio IC50 (Homo sapiens) was 500. For the same compound, the IC50 [9] was > 83000 nM, the Activity [10] was “inactive” and the Activity [11] was “Active”. The Ratio [12] was 0.36, the Activity [13] was “inactive” and the IC50 [14] was > 83000 nM.
